# Laboratory results from ChEMBL document CHEMBL1255347, “Multiclonal outbreak of Klebsiella pneumoniae producing extended-spectrum beta-lactamase CTX-M-2 and novel variant CTX-M-59 in a neonatal intensive care unit in Brazil” (2008).
# Legend:
# Type in all cases: functional
# [1] = tested on: Klebsiella pneumoniae; test: Antimicrobial activity against CTX-M-59 producing Klebsiella pneumoniae with PFGE pulsotype G by Etest
# In short: (§1)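 Clinical K. pneumoniae isolates from a neonatal ICU outbreak near São Paulo were typed by XbaI PFGE using Tenover criteria. Cultures were grown in LB broth at 37°C. Etest MICs followed the manufacturer's instructions, with cefotaxime and ceftazidime each tested with and without clavulanic acid.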
# [2] = tested on: Klebsiella pneumoniae; test: Antimicrobial activity against CTX-M-2 producing Klebsiella pneumoniae with PFGE pulsotype I by Etest
# [3] = tested on: Klebsiella pneumoniae; test: Antimicrobial activity against CTX-M-2 producing Klebsiella pneumoniae with PFGE pulsotype H by Etest; in short: as §1
# [4] = tested on: Klebsiella pneumoniae; test: Antimicrobial activity against CTX-M-2 producing Klebsiella pneumoniae with PFGE pulsotype A by Etest; in short: as §1
# [5] = tested on: Klebsiella pneumoniae; test: Antimicrobial activity against CTX-M-2 producing Klebsiella pneumoniae with PFGE pulsotype B by Etest; in short: as §1
# [6] = tested on: Klebsiella pneumoniae; test: Antimicrobial activity against SHV-5 producing Klebsiella pneumoniae with PFGE pulsotype D by Etest; in short: as §1
# [7] = tested on: Klebsiella pneumoniae; test: Antimicrobial activity against CTX-M-59 producing Klebsiella pneumoniae with PFGE pulsotype C by Etest
# [8] = tested on: Klebsiella pneumoniae; test: Antimicrobial activity against CTX-M-59 producing Klebsiella pneumoniae with PFGE pulsotype E by Etest
# [9] = tested on: Klebsiella pneumoniae; test: Antimicrobial activity against CTX-M-2 producing Klebsiella pneumoniae with PFGE pulsotype J by Etest
# [10] = tested on: Klebsiella pneumoniae; test: Antimicrobial activity against CTX-M-2 and TEM-1 producing Klebsiella pneumoniae transconjugants/transformants with PFGE pulsotype F by Etest
# In short: (§2)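 The recipient was E. coli XL1-Blue Rifr NAr. Plasmids moved by broth mating, with transconjugants selected on LB agar containing ampicillin, rifampin and nalidixic acid, each at 50 μg/ml. Where mating failed, alkaline-lysis plasmid extracts were electroporated and selected on ampicillin 50 μg/ml. β-lactam MICs were read by Etest, with and without clavulanic acid.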
# [11] = tested on: Klebsiella pneumoniae; test: Antimicrobial activity against CTX-M-59 and TEM-1 producing Klebsiella pneumoniae transconjugants/transformants with PFGE pulsotype E by Etest; in short: as §2
# [12] = tested on: Klebsiella pneumoniae; test: Antimicrobial activity against CTX-M-2 and TEM-1 producing Klebsiella pneumoniae transconjugants/transformants with PFGE pulsotype B by Etest; in short: as §2
# [13] = tested on: Klebsiella pneumoniae; test: Antimicrobial activity against SHV-5 producing Klebsiella pneumoniae transconjugants/transformants with PFGE pulsotype D by Etest; in short: as §2
# [14] = tested on: Klebsiella pneumoniae; test: Antimicrobial activity against CTX-M-2 and TEM-1 producing Klebsiella pneumoniae transconjugants/transformants with PFGE pulsotype A by Etest; in short: as §2
# [15] = tested on: Klebsiella pneumoniae; test: Antimicrobial activity against CTX-M-2 and TEM-1 producing Klebsiella pneumoniae transconjugants/transformants with PFGE pulsotype H by Etest; in short: as §2
# [16] = tested on: Klebsiella pneumoniae; test: Antimicrobial activity against CTX-M-2 and TEM-1 producing Klebsiella pneumoniae transconjugants/transformants with PFGE pulsotype I by Etest; in short: as §2
# [17] = tested on: Klebsiella pneumoniae; test: Antimicrobial activity against CTX-M-2 and TEM-1 producing Klebsiella pneumoniae transconjugants/transformants with PFGE pulsotype J by Etest; in short: as §2
# [18] = tested on: Klebsiella pneumoniae; test: Antimicrobial activity against CTX-M-59 and TEM-1 producing Klebsiella pneumoniae transconjugants/transformants with PFGE pulsotype G by Etest; in short: as §2
# [19] = tested on: Klebsiella pneumoniae; test: Antimicrobial activity against CTX-M-2 producing Klebsiella pneumoniae with PFGE pulsotype F by Etest
# [20] = tested on: Klebsiella pneumoniae; test: Antimicrobial activity against CTX-M-59 and TEM-1 producing Klebsiella pneumoniae transconjugants/transformants with PFGE pulsotype C by Etest; in short: as §2
Compound,MIC [1],MIC [2],MIC [3],MIC [4],MIC [5],MIC [6],MIC [7],MIC [8],MIC [9],MIC [10],MIC [11],MIC [12],MIC [13],MIC [14],MIC [15],MIC [16],MIC [17],MIC [18],MIC [19],MIC [20]
O=C(O)c1cn(C2CC2)c2cc(N3CCNCC3)c(F)cc2c1=O [CIPROFLOXACIN],0.125 µg/mL,0.032 µg/mL,0.023 µg/mL,0.023 µg/mL,0.032 µg/mL,0.023 µg/mL,0.032 µg/mL,0.032 µg/mL,0.023 µg/mL,,,,,,,,,,,
GENTAMICIN,> 256 µg/mL,256 µg/mL,> 256 µg/mL,> 256 µg/mL,> 256 µg/mL,24 µg/mL,> 256 µg/mL,> 256 µg/mL,,> 256 µg/mL,> 256 µg/mL,> 256 µg/mL,24 µg/mL,> 256 µg/mL,> 256 µg/mL,> 256 µg/mL,128 µg/mL,> 256 µg/mL,> 256 µg/mL,> 256 µg/mL
